Measurements taken from ChEMBL document CHEMBL1142321, “Selection of a respiratory syncytial virus fusion inhibitor clinical candidate. 2. Discovery of a morpholinopropylaminobenzimidazole derivative (TMC353121)” (J Med Chem, 2008).
In brackets after ≈: the same amount, converted by molar mass. Each block holds one molecule with its values, some of them ahead of it.

What was measured:
[1] = tested on: Respiratory syncytial virus; assay: Inhibition of RSV by MTT assay; assay type: functional, organism-based; conditions: human respiratory syncytial virus
In short: (§1)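 HeLaM epithelial-like cells infected with RSV with or without a range of compound concentrations; viability read by MTT after 1 week incubation. OD measured spectrophotometrically and pEC50 derived. Virus, cell and cytotoxicity controls on every plate, reference compounds in every test; runs failing control criteria rejected.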

[2] = Cytotoxicity against human HeLaM cells by MTT assay; assay type: functional, M-HeLa
[3] = Half life in Sprague-Dawley rat lung; assay type: ADME, organism-based
[4] = tested on: Respiratory syncytial virus; assay: Antiviral activity against RSV R2LO replication in HeLa cells; assay type: functional, organism-based; conditions: for EC50: human respiratory syncytial virus, HeLa; in short: as §1
[5] = tested on: Respiratory syncytial virus; assay: Antiviral activity against RSV R6LO replication in HeLa cells; assay type: functional, organism-based; conditions: for EC50: human respiratory syncytial virus, HeLa; in short: as §1
[6] = tested on: Respiratory syncytial virus; assay: Antiviral activity in RSV infected cotton rat model assessed as log reduction of viral titer at 0.25 mg/mL by aerosol administration 1 hr prior to viral challenge; assay type: functional
In short: (§2)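 Single aerosol from an ultrasonic nebulizer for 1 h, given 1 h before RSV challenge; dose stated as drug concentration in the nebulizer reservoir. BALF collected by lung flushing with physiological water 4 days after challenge. Virus titre measured by plaque titration; log reduction calculated against untreated control animals.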

[7] = tested on: Respiratory syncytial virus; assay: Antiviral activity in RSV infected cotton rat model assessed as log reduction of viral titer at 1.25 mg/mL by aerosol administration 1 hr prior to viral challenge; assay type: functional; in short: as §2
[8] = tested on: Respiratory syncytial virus; assay: Antiviral activity in RSV infected cotton rat model assessed as log reduction of viral titer at 5 mg/mL by aerosol administration 1 hr prior to viral challenge; assay type: functional; in short: as §2
[9] = tested on: Respiratory syncytial virus; assay: Antiviral activity in RSV infected cotton rat model assessed as log reduction of viral titer at 20 mg/mL by aerosol administration 1 hr prior to viral challenge; assay type: functional; in short: as §2
[10] = tested on: Respiratory syncytial virus; assay: Antiviral activity in RSV infected cotton rat model assessed as log reduction of viral titer at 10 mg/kg, iv after 24 hrs of viral challenge; assay type: functional
In short: (§3)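 Cotton rats received a single iv dose at set times before (minus) or after (plus) RSV challenge. Day 4 after challenge, lungs flushed with physiological water and BALF virus titre measured by plaque titration. Log reduction calculated against untreated controls.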

[11] = tested on: Respiratory syncytial virus; assay: Antiviral activity in RSV infected cotton rat model assessed as log reduction of viral titer at 10 mg/kg, po 2 hrs prior to viral challenge; assay type: functional
In short: (§4)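 Cotton rats dosed once orally by gavage 2 h before RSV challenge. BALF obtained by lung lavage with physiological water 4 days after challenge, virus titred by plaque assay. Log reduction expressed versus untreated control animals.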

[12] = tested on: Respiratory syncytial virus; assay: Antiviral activity in RSV infected cotton rat model assessed as log reduction of viral titer at 40 mg/kg, po 2 hrs prior to viral challenge; assay type: functional; in short: as §4
[13] = AUC (0 to infinity) in Sprague-Dawley rat plasma at 2 mg/kg, iv; assay type: ADME, organism-based; set-up: time infinity, dose 2 mg/kg, route intravenous
[14] = Plasma clearance in Sprague-Dawley rat at 2 mg/kg, iv; assay type: ADME, organism-based; set-up: dose 2 mg/kg, route intravenous
[15] = Volume of distribution in Sprague-Dawley rat plasma at 2 mg/kg, iv; assay type: ADME, organism-based; set-up: dose 2 mg/kg, route intravenous
[16] = Half life in Sprague-Dawley rat plasma at 2 mg/kg, iv; assay type: ADME, organism-based; set-up: dose 2 mg/kg, route intravenous
[17] = Cmax in Sprague-Dawley rat plasma at 10 mg/kg, po; assay type: ADME, organism-based; set-up: dose 10 mg/kg, route oral
[18] = AUC (0 to infinity) in Sprague-Dawley rat plasma at 10 mg/kg, po; assay type: ADME, organism-based; set-up: time infinity, dose 10 mg/kg, route oral
[19] = Absolute bioavailability in Sprague-Dawley rat plasma at 10 mg/kg, po; assay type: ADME, organism-based
[20] = tested on: Respiratory syncytial virus; assay: Antiviral activity against RSV LO replication in HeLa cells; assay type: functional, organism-based; in short: as §1
[21] = tested on: Respiratory syncytial virus; assay: Antiviral activity against RSV Cl11 replication in HeLa cells; assay type: functional, organism-based; conditions: for EC50: human respiratory syncytial virus, HeLa; in short: as §1
[22] = tested on: Respiratory syncytial virus; assay: Antiviral activity against RSV CI57 replication in HeLa cells; assay type: functional, organism-based; conditions: for EC50: human respiratory syncytial virus, HeLa; in short: as §1
[23] = tested on: Respiratory syncytial virus; assay: Antiviral activity against RSV CI41 replication in HeLa cells; assay type: functional, organism-based; conditions: for EC50: human respiratory syncytial virus, HeLa; in short: as §1
[24] = tested on: Respiratory syncytial virus; assay: Antiviral activity against RSV CI42 replication in HeLa cells; assay type: functional, organism-based; conditions: for EC50: human respiratory syncytial virus, HeLa; in short: as §1
[25] = tested on: Respiratory syncytial virus; assay: Antiviral activity against RSV R1LO replication in HeLa cells; assay type: functional, organism-based; conditions: for EC50: human respiratory syncytial virus, HeLa; in short: as §1
[26] = tested on: Respiratory syncytial virus; assay: Antiviral activity in RSV infected cotton rat model assessed as log reduction of viral titer at 2 mg/kg, iv 5 mins prior to viral challenge; assay type: functional; in short: as §3
[27] = tested on: Respiratory syncytial virus; assay: Antiviral activity in RSV infected cotton rat model assessed as log reduction of viral titer at 10 mg/kg, iv 96 hrs prior to viral challenge; assay type: functional; in short: as §3
[28] = tested on: Respiratory syncytial virus; assay: Antiviral activity in RSV infected cotton rat model assessed as log reduction of viral titer at 10 mg/kg, iv 72 hrs prior to viral challenge; assay type: functional; in short: as §3
[29] = tested on: Respiratory syncytial virus; assay: Antiviral activity in RSV infected cotton rat model assessed as log reduction of viral titer at 10 mg/kg, iv 48 hrs prior to viral challenge; assay type: functional; in short: as §3
[30] = tested on: Respiratory syncytial virus; assay: Antiviral activity in RSV infected cotton rat model assessed as log reduction of viral titer at 10 mg/kg, iv 24 hrs prior to viral challenge; assay type: functional; in short: as §3
[31] = tested on: Respiratory syncytial virus; assay: Antiviral activity in RSV infected cotton rat model assessed as log reduction of viral titer at 10 mg/kg, iv 4 hrs prior to viral challenge; assay type: functional; in short: as §3
[32] = tested on: Respiratory syncytial virus; assay: Antiviral activity in RSV infected cotton rat model assessed as log reduction of viral titer at 10 mg/kg, iv 1 hrs prior to viral challenge; assay type: functional; in short: as §3
[33] = tested on: Respiratory syncytial virus; assay: Antiviral activity in RSV infected cotton rat model assessed as log reduction of viral titer at 10 mg/kg, iv 5 mins prior to viral challenge; assay type: functional; in short: as §3
[34] = tested on: Respiratory syncytial virus; assay: Antiviral activity in RSV infected cotton rat model assessed as log reduction of viral titer at 10 mg/kg, iv after 3 hrs of viral challenge; assay type: functional; in short: as §3

- half-life [3]: 1210 min
SMILES: Cc1ccc(O)c(Cn2c(NCCCN3CCOCC3)nc3ccc(CNc4ccccc4CCO)cc32)n1
- EC50 [1]: 0.794 nM
- pCC50 [2]: 4.7

- half-life [3]: 5090 min
SMILES: Cc1cc(C)cc(NCc2ccc3nc(NC4CCN(CCO)CC4)n(Cc4nc(C)ccc4O)c3c2)c1
- EC50 [1]: 1.58 nM
- pCC50 [2]: 4.5

SMILES: Cc1cccc(CCc2ccc3nc(NC4CCN(C)CC4)n(Cc4nc(C)ccc4O)c3c2)c1
- EC50 [1]: 20 nM
- pCC50 [2]: 5.9

- half-life [3]: 624 min
SMILES: Cc1cc(C)cc(N(CCCC(N)=O)Cc2ccc3nc(NCCCN4CCOCC4)n(Cc4nc(C)ccc4O)c3c2)c1
- EC50 [1]: 0.251 nM
- pCC50 [2]: 4.7

- pEC90 [4]: <4
- EC50 ([4]; read-out: EC50): 0.28 µg/mL
- EC50 ([4]; read-out: Log EC50 (converted)): 501 nM
- pEC90 [5]: <6.7
- EC50 ([5]; read-out: EC50): 0.04 ng/mL
- EC50 ([5]; read-out: Log EC50 (converted)): 0.0794 nM
- AUC(0-inf) [13]: 354 ng·h/mL
- clearance [14]: 90 mL/min/kg
- Vd [15]: 79.3 L/kg
- half-life [16]: 618 min
- Cmax [17]: 47.3 ng/mL
- AUC(0-inf) [18]: 246 ng·h/mL
- bioavailability [19]: 14%
- half-life [3]: 1510 min
- pEC90 [20]: 9.6
- EC50 ([20]; human respiratory syncytial virus, HeLa): 0.07 ng/mL (≈ 0.000125 µM)
- pEC90 [21]: 10
- EC50 ([21]; read-out: EC50): 0.03 ng/mL
- EC50 ([21]; read-out: Log EC50 (converted)): 0.0501 nM
- pEC90 [22]: 9.8
- EC50 ([22]; read-out: EC50): 0.04 ng/mL
- EC50 ([22]; read-out: Log EC50 (converted)): 0.0794 nM
- pEC90 [23]: 10.1
- EC50 ([23]; read-out: EC50): 0.02 ng/mL
- EC50 ([23]; read-out: Log EC50 (converted)): 0.0316 nM
- pEC90 [24]: 10.1
- EC50 ([24]; read-out: EC50): 0.02 ng/mL
- EC50 ([24]; read-out: Log EC50 (converted)): 0.0316 nM
- pEC90 [25]: 7.5
- EC50 ([25]; read-out: EC50): 7.03 ng/mL
- EC50 ([25]; read-out: Log EC50 (converted)): 12.6 nM
SMILES: Cc1ccc(CCCO)c(NCc2ccc3nc(NCCCN4CCOCC4)n(Cc4nc(C)ccc4O)c3c2)c1
- Activity [6]: 0.6
- Activity [7]: 1
- Activity [8]: 1.5
- Activity [9]: 1.6
- Activity [10]: 0.2
- Activity [11]: 0.4
- Activity [12]: 0.8
- pCC50 [2]: 5.1
- CC50 ([2]; Homo sapiens, M-HeLa): 4.44 µg/mL (≈ 7.94 µM)
- Activity [26]: 0.4
- Activity [27]: 0.2
- Activity [28]: 0.4
- Activity [29]: 0.3
- Activity [30]: 0.5
- Activity [31]: 0.9
- Activity [32]: 0.9
- Activity [33]: 1.2
- Activity [34]: 0.5

SMILES: Cc1ccc(O)c(Cn2c(NC3CCN(C)CC3)nc3ccc(CN(C)c4ccccc4)cc32)n1
- EC50 [1]: 39.8 nM
- pCC50 [2]: 5.2

SMILES: Cc1cc(C)cc(NCc2ccc3nc(NCCc4ccccc4)n(Cc4nc(C)ccc4O)c3c2)c1
- EC50 [1]: > 100000 nM
- pCC50 [2]: 4.4

SMILES: Cc1cccc(/C=C/c2ccc3nc(NC4CCN(CCN)CC4)n(Cc4nc(C)ccc4O)c3c2)c1
- EC50 [1]: 3.16 nM
- pCC50 [2]: 5.1

SMILES: Cc1cc(C)cc(NCc2ccc3nc(NCCCN4CCN(C)CC4)n(Cc4nc(C)ccc4O)c3c2)c1
- EC50 [1]: 3.98 nM
- pCC50 [2]: 5

SMILES: Cc1cccc(NCc2ccc3nc(NCCCN4CCOCC4)n(Cc4nc(C)ccc4O)c3c2)c1
- EC50 [1]: 2.51 nM
- pCC50 [2]: 4.9

SMILES: Cc1cccc(CNc2ccc3nc(NC4CCN(C)CC4)n(Cc4nc(C)ccc4O)c3c2)c1
- EC50 [1]: 15.8 nM
- pCC50 [2]: 4.8

SMILES: Cc1ccc(O)c(Cn2c(NC3CCN(C)CC3)nc3ccc(C(O)c4ccccc4)cc32)n1 (stereo not drawn)
- EC50 [1]: 158 nM
- pCC50 [2]: <4

SMILES: Cc1cccc(SCc2ccc3nc(NC4CCN(C)CC4)n(Cc4nc(C)ccc4O)c3c2)c1
- EC50 [1]: 251 nM
- pCC50 [2]: 4.4

- half-life [3]: 822 min
SMILES: Cc1cc(C)cc(NCc2ccc3nc(NCCCN4CCOCC4)n(Cc4nc(C)ccc4O)c3c2)c1
- EC50 [1]: 1 nM
- pCC50 [2]: 5

SMILES: Cc1ccc(O)c(Cn2c(NC3CCN(C)CC3)nc3ccc(CN(CCO)c4ccccc4)cc32)n1
- EC50 [1]: 3.16 nM
- pCC50 [2]: <4

SMILES: Cc1ccc(O)c(Cn2c(NC3CCN(CCN)CC3)nc3c(C)cccc32)n1 [JNJ 2408068]
- EC50 [1]: 0.251 nM
- pCC50 [2]: <4
